From ChEMBL document CHEMBL5653631, “A Potent and Selective ULK1 Inhibitor Suppresses Autophagy and Sensitizes Cancer Cells to Nutrient Stress” (iScience, 2018) come the findings set out here.

Test [1] deals with 5'-AMP-activated protein kinase catalytic subunit alpha-1 (Homo sapiens) (UniProt Q13131). Kind of test: Inhibition of human recombinant AMPKa1 at 40 nM in presence of ATP by radiometric assay relative to control. A digest of the protocol:
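Panel of 327 recombinant human kinases, each assayed in vitro by radiometric activity assay in duplicate at a single inhibitor concentration per compound, chosen with reference to its ULK1 inhibition. Activity remaining was expressed as percent of vehicle control, and percent inhibition was calculated as 100 minus percent activity remaining.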

Test [2] has as its target T1, Dual specificity protein kinase TTK (Homo sapiens) (UniProt P33981).
T1 sequence (whole entry): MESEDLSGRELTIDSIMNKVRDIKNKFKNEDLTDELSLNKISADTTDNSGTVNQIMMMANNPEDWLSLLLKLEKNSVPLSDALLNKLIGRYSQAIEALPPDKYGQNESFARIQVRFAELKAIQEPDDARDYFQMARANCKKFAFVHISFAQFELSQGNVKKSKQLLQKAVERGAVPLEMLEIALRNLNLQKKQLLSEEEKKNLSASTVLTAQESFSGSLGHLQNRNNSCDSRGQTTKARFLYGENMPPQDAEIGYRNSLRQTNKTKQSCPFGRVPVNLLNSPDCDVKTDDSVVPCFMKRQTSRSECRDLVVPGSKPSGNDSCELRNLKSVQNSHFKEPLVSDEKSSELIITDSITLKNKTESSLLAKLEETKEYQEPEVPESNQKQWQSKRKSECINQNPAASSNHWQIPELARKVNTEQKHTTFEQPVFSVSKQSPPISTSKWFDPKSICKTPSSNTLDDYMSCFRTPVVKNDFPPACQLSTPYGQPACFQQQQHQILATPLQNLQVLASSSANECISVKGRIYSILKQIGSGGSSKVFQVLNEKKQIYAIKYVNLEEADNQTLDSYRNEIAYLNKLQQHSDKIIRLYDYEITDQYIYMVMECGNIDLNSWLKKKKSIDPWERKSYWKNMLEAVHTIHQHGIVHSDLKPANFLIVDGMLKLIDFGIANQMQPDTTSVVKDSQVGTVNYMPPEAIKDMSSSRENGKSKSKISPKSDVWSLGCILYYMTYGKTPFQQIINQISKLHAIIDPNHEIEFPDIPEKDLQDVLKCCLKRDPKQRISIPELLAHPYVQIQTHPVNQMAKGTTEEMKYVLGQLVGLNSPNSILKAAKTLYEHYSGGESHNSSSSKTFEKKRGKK
Kind of test: Inhibition of human recombinant TTK at 40 nM in presence of ATP by radiometric assay relative to control.

For test [3], the target named is Tyrosine-protein kinase Tec (Homo sapiens) (UniProt P42680). Briefly: Inhibition of human recombinant TEC at 40 nM in presence of ATP by radiometric assay relative to control.
Test [4] has as its target Dual specificity protein kinase CLK3 (Homo sapiens) (UniProt P49761). Briefly: Inhibition of human recombinant CLK3 at 15 nM in presence of ATP by radiometric assay relative to control.
The target of test [5] is T2, Inhibitor of nuclear factor kappa-B kinase subunit beta (Homo sapiens) (UniProt O14920).
T2 sequence (whole entry): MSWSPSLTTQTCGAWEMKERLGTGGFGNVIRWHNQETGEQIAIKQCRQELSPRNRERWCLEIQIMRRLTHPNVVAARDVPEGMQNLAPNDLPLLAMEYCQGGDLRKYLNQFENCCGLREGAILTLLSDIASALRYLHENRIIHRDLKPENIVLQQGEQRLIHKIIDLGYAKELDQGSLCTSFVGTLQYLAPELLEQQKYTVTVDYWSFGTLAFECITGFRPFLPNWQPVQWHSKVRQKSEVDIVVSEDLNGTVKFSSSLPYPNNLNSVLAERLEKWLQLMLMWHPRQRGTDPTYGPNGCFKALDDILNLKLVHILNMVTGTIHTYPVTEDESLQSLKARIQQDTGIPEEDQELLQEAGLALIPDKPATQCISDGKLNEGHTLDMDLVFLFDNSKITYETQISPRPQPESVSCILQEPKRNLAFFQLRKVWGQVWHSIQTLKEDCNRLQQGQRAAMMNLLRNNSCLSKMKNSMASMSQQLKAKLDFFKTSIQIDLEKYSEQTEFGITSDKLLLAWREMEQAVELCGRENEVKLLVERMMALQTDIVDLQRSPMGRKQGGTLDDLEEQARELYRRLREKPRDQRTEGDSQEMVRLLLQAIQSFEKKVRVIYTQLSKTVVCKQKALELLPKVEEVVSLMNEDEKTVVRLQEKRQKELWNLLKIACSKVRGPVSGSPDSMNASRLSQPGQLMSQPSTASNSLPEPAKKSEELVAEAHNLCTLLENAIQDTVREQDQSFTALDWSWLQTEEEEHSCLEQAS
Kind of test: Inhibition of human recombinant IKKb at 15 nM in presence of ATP by radiometric assay relative to control.

Test [6] addresses T3, Receptor-interacting serine/threonine-protein kinase 1 (Homo sapiens) (UniProt Q13546).
T3 sequence (whole entry): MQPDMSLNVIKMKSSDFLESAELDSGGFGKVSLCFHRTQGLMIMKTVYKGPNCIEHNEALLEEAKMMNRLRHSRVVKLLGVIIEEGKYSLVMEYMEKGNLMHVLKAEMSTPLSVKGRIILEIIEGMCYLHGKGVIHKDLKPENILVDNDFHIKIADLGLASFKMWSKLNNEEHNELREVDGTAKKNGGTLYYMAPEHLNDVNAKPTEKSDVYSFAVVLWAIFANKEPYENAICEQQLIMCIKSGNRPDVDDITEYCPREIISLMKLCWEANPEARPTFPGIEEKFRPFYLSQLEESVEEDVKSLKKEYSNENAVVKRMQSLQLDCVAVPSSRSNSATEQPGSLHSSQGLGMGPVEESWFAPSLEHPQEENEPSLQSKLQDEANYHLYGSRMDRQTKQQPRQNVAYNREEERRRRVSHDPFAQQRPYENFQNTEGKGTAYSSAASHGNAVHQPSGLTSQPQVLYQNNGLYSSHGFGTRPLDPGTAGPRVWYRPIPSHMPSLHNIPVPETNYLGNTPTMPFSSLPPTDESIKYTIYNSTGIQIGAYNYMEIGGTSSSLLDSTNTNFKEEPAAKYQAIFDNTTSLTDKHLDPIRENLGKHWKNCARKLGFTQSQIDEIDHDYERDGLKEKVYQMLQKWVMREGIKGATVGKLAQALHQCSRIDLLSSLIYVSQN
Briefly: Inhibition of human recombinant RIPK1 at 15 nM related to control ULK1.

Chain of 5'-AMP-activated protein kinase catalytic subunit alpha-1 (Homo sapiens) (Q13131 whole entry, looked up): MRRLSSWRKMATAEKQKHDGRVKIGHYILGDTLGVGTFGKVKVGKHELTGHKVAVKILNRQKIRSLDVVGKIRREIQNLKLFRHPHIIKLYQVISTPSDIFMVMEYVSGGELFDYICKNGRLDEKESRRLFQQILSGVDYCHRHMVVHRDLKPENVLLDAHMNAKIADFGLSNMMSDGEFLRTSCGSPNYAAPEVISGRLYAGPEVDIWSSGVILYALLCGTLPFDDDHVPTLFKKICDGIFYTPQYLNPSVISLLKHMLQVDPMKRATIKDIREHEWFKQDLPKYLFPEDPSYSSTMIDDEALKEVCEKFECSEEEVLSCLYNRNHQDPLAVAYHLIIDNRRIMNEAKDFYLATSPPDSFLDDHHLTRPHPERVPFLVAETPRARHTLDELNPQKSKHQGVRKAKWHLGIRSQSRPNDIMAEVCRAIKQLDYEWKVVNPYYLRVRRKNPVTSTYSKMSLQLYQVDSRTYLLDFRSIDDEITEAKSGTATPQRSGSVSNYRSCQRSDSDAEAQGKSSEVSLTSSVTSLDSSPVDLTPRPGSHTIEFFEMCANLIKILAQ
Chain of Tyrosine-protein kinase Tec (Homo sapiens) (P42680 whole entry, looked up): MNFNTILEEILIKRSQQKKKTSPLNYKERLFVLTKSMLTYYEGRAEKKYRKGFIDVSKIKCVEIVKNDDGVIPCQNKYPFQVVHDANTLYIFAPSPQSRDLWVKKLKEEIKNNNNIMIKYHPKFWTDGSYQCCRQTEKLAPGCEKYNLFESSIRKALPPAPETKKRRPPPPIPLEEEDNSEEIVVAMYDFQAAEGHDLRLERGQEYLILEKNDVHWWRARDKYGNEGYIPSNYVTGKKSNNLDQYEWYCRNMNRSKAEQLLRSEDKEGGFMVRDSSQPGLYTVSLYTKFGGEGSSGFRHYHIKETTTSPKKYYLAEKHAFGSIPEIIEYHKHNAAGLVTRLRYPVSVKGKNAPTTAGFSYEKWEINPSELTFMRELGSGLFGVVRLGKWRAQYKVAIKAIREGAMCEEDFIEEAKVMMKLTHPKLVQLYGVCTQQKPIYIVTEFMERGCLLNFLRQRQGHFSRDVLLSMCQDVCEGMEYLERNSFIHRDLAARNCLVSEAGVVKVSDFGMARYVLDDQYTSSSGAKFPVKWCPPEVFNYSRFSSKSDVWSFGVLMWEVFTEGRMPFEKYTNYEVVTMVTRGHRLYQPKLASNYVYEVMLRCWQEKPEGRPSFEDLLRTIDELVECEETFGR
Chain of Dual specificity protein kinase CLK3 (Homo sapiens) (P49761 whole entry, looked up): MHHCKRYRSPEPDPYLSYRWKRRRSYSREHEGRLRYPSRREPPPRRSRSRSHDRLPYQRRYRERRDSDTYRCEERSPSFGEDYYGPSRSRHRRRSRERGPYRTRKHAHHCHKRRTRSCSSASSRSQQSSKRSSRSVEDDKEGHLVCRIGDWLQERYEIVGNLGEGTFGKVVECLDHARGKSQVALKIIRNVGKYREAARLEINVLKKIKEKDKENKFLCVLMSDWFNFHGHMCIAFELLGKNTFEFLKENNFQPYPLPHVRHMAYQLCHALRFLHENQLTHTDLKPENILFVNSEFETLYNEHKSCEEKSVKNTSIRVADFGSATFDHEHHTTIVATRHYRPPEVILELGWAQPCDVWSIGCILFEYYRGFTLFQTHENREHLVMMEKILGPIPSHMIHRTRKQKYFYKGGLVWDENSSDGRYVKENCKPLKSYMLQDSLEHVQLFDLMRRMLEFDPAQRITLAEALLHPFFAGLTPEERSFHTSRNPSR

What is called inhibition is the drop in the measured response relative to a control, in per cent. On to `O=C(N[C@@H](C1CC1)C(F)(F)F)c1cc(-c2cnn3cc(-c4ccc(F)cc4)cnc23)cs1`, for which the inhibition in test [1] amounted to 8%; in test [2], 33%; in test [3], 0%.

As for `CC(C)[C@H](NC(=O)c1cc(-c2cnn3cc(-c4ccc(OCCN5CCCCC5)cc4)cnc23)cs1)C(F)(F)F`, the inhibition in test [4] was 1%; in test [5], 0%. The fold change (FC) in test [6] turned out to be 0.01.
